# Assay results of several laboratories.
# Target: Histamine H3 receptor (HRH3, Homo sapiens, UniProt Q9Y5N1)
SMILES,assay,setting,inhibition
C[C@H](C(=O)N[C@H]1COc2ccccc2[C@@H]1S(C)(=O)=O)c1ccc(F)cc1,cell-free assay,10 µM,1%
N#CC1(c2ccccn2)CCN(Cc2cc(C(=O)O)c(=O)n3ccccc23)CC1,cell-free assay,10 µM,4.08%
CN(CCN1CCC(OC(=O)Nc2ccccc2-c2ccccc2)CC1)C(=O)c1ccc(CN2CCC(C(N)=O)CC2)cc1,"ligand displacement, radioligand",1 µM,72%
O=C(Nc1cccnn1)N1CCN([C@@H]2CCOc3cc(C(F)(F)F)ccc32)CC1,cell-free assay,20 µM,11%
Cc1c(N2CCNCC2)nc2ccc(Br)cc2c1C(=O)NC[C@H](CCC(=O)O)c1ccccc1Cl,ligand displacement,10 µM,16.9%
c1ccc(C(NCCNC(c2ccccc2)c2ccccc2)c2ccccc2)cc1,cell-free assay,10 µM,1%
COCc1c(-c2cc3cc(C)cc(OC)c3s2)c2c(N)ncnn2c1CN1CCNC(=O)C1,"ligand displacement, radioligand",10 µM,-8%
CC(C)N1CCC[C@H]1CNC(=O)c1cn(C2CCCC2)c(=O)c2c1c1ccccc1n2C,"ligand displacement, radioligand",10 µM,26%
